# TAAR1 antag: human TAAR1 antagonists, primary screen, Fluo-8 calcium fluorescence, CHO RD-HGA16 cells. antagonist. hit rate 1.5% among 360,000. Trace amine-associated receptor 1 (Homo sapiens), Q96RJ0. AID 624466, 2012. inhibition, % at 3 µM;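 active = inhibition above a per-plate cutoff, the mean inhibition of test compounds on that plate plus 3 SD, cut at about 49% in these data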;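 note: 0% = DMSO plus EC80 beta-PEA response and 100% = DMSO alone without agonist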
#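 Test system – hTAAR1-expressing CHO RD-HGA16 cells, Gα16-coupled · Also added – β-PEA at EC80 concentration, post-compound challenge · Compound – 3 µM, single point · Incubation – dye loading 75 min at 37 °C, then 30 min room temperature · Measured by – Fluo-8 intracellular calcium dye fluorescence, real-time kinetic reads · Benchmarks – vehicle and agonist controls · Replicates – singlicate, one well per test compound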
# OX1R antag-1: antagonists of human orexin 1 receptor (OX1R); Orexin/Hypocretin receptor type 1 (Homo sapiens), O43613; OX1R-expressing cells, FRET antagonist read-out; inhibition, % at 6.6 µM; hit rate 1.8% among 330,000; AID 485270, 2010; in the data active = inhibition mostly above about 38%, no sharp cut-off; inactive = mostly below about 40%;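 note: 0% = agonist challenge alone and 100% = reference antagonist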
# Target sequence (O43613 whole entry, looked up): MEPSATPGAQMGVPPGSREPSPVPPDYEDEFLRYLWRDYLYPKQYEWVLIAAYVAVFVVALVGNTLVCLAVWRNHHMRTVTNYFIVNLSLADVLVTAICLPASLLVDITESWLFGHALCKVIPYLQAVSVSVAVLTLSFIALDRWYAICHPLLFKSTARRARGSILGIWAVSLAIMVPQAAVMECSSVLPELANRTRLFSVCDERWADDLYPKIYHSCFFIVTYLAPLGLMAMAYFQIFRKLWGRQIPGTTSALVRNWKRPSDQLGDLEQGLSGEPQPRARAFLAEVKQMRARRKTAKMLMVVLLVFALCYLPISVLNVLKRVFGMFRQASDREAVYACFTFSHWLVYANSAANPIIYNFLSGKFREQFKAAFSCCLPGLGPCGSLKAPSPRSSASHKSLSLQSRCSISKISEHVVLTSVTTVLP
# OX1R antag-2: OX1R (HCRTR1) antagonists, primary screen, fluorescence, CHO/OX1R cells, Fluo-8 calcium, orexin A; inhibition, % at 5 µM; Orexin/Hypocretin receptor type 1 (Homo sapiens), O43613; Fluo-8 calcium fluorescence; hit rate 0.43% among 330,000;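 active = inhibition above its plate's threshold, mean inhibition of all tested compounds on the plate plus 3 SD, cut at about 37% in these data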;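 note: 0% = orexin A challenge wells and 100% = SB-334867-A antagonist wells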
# GPR7 antagonist: GPR7 receptor antagonists, primary screen, cell-based, fluorescence, single concentration; Neuropeptides B/W receptor type 1 (Homo sapiens), P48145; GPR7-expressing cells, fluorescence antagonist assay; inhibition, % at 4.4 µM; hit rate 1.1% among 290,000; in the data active = inhibition above about 16%, passing the limit was not always enough;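 note: cells stimulated with the agonist NPW; 0% = agonist with vehicle and 100% = vehicle without agonist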
# Target sequence (P48145 whole entry, looked up): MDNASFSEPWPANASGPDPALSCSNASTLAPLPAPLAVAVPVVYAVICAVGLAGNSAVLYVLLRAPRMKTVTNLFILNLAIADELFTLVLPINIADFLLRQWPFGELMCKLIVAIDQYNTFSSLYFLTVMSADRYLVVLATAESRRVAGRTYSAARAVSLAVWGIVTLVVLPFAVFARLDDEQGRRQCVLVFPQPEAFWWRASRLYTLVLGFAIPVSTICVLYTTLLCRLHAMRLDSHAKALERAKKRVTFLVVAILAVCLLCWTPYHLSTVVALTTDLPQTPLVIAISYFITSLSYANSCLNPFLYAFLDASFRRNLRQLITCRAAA
# CHO parental Ca: ATP-evoked calcium signal inhibitors, parental CHO, primary screen, counter-screen for OX1R antagonist project, cell-based, fluorescence, Fluo-8 calcium dye. parental CHO-K1, ATP-induced calcium, Fluo-8 fluorescence. inhibition, % at 5.6 µM. hit rate 0.63% among 330,000. AID 463079, 2010;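 active = inhibition above that plate's mean sample inhibition plus 3 SD, cut at about 26% in these data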;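 note: 0% = ATP-challenged DMSO wells and 100% = DMSO wells without ATP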
#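 Assay system: untransfected parental CHO cell line. Also added: ATP agonist challenge. Dosing: one dose, 5.6 µM nominal. Measured by: Fluo-8 fluorescence. Read-out: % inhibition. Benchmarks: ATP wells versus no-ATP DMSO wells. Repeats: no replicates.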
# TAAR1 agonist: human TAAR1 agonists, primary screen, Fluo-8 calcium fluorescence, CHO RD-HGA16 cells. Trace amine-associated receptor 1 (Homo sapiens), Q96RJ0. vehicle wells 0%, saturating PEA agonist 100%. activation, % at 3 µM. hit rate 0.99% among 360,000. AID 624467, 2012;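 active = activation above the mean activation of all test compounds in the run plus 3 SD, cut at about 38% in these data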
#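 Repeats: no replicates (n 1) | Material: CHO-derived RD-HGA16 cells with stable Gα16 and human TAAR1 | Technique: Kinetic Fluo-8 calcium fluorescence | Schedule: 17-24 h seeding, 75 min 37 °C dye, 30 min RT | Evaluation: % activation from peak over basal fluorescence ratio, DMSO-to-PEA scaled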
# nonsel antag count: nonselective antagonists in TAAR1 counter-screen cells, counter-screen for hTAAR1 antagonist project, cell-based, fluorescence, calcium. AID 651780, 2012. counterscreen cell line, antagonist mode. hit rate 77% among 2,400. shares compounds with TAAR1 antag. inhibition, % at 3 µM; in the data active = inhibition above about 22%;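 note: CHO-Ga16 host cells stimulated with ATP at an EC80 level; 0% = agonist EC80 plus vehicle and 100% = vehicle without agonist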
# TAAR1 ant conf: human TAAR1 antagonists, retest of hits, confirmation, cell-based, fluorescence. shares compounds with TAAR1 antag. TAAR1-expressing cells, fluorescence antagonist read-out. inhibition, % at 3 µM. hit rate 40% among 2,400. AID 651785, 2012; in the data active = inhibition above about 49%;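 note: CHO-Ga16 host cells challenged with agonist PEA near its EC80; 0% = agonist at EC80 plus vehicle and 100% = vehicle with no agonist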
# Ga16 ag counter: calcium activation in Ga16-expressing cells, counter-screen for TAAR1 antagonist project, cell-based, fluorescence; shares compounds with TAAR1 antag; agonist counterscreen; activation, % at 3 µM; hit rate 18% among 2,400; in the data active = activation above about 12%;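 note: 0% = vehicle wells and 100% = saturating stimulus response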
# TAAR1 ag counter: TAAR1 activation by candidate antagonists – cell-based, fluorescence, counter-screen for TAAR1 antagonist project; hTAAR1 cell line, agonist mode; activation, % at 3 µM; shares compounds with TAAR1 antag; hit rate 2% among 2,400; in the data active = activation above about 37%;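 note: CHO cells stably expressing TAAR1 with calcium dye readout; 0% = DMSO vehicle and 100% = full agonist response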
# * hit, by the source's call; x = no result shown. In the library only some 4.6% were active in any assay of this set; here they are far more common.
SMILES,TAAR1 antag,OX1R antag-1,OX1R antag-2,GPR7 antagonist,CHO parental Ca,TAAR1 agonist,nonsel antag count,TAAR1 ant conf,Ga16 ag counter,TAAR1 ag counter
O=C(Cc1cccs1)Nc1nc(-c2ccc(F)c(F)c2)cs1,72*,14,-14,-6,-5,7,39*,55*,6,3
Cc1ccc(Nc2nc(-c3cccnc3)nc3ccccc23)cc1,56*,12,-6,-6,-32,-1,17,27,3,-1
CCOc1ccc(C(C)=O)cc1CSC(=N)N,-6,12,-10,-9,-9,12,x,x,x,x
COc1cccc(NC(=O)C(=O)NCC(c2ccco2)N2CCc3ccccc3C2)c1 (centres undefined),-21,16,-13,x,-16,11,x,x,x,x
O=C(Cn1nc(-c2ccc(Cl)cc2)ccc1=O)NCc1ccc2c(c1)OCO2,-19,29,-36,10,-4,-2,x,x,x,x
Cc1ccc(C)c(/C=N/Nc2ccccn2)c1,105*,27,-8,7,-7,-4,-2,0,1,0
CC12CCC3C(CCC4CC(O)CCC43C)C1CC(O)C2 (centres undefined),79*,x,x,x,x,20,35*,56*,12*,10
CCOC(=O)c1c(C)[nH]c(C)c1S(=O)(=O)N(C)CC(=O)NCc1ccc(F)cc1,-5,5,-5,-9,-8,2,x,x,x,x
COc1ccc(C(=O)c2cnc3ccccc3c2-c2ccccc2)cc1,57*,41,-27,-11,-27,11,21,44,4,0
Cn1c(CSCc2ccc(Cl)cc2)nnc1SCC(=O)Nc1nccs1,61*,23,21,-8,8,25,42*,56*,17*,20
CCCCCCCCN1C(=O)[C@@H](CC(=O)NCc2cccc(C(F)(F)F)c2)C[C@@]2(C(=O)OC)C1=C[C@H](C1CCCC1)O[C@@H]2C,-10,x,x,x,x,0,x,x,x,x
Cc1ccc(C)c(Cn2cnc3c(nnn3-c3ccc(F)cc3)c2=O)c1,72*,0,-14,3,-4,30,12,37,2,10
COc1cc(N)c(Cc2nccc3cc(OC)c(OC)cc23)cc1OC,-4,19,-20,-6,-24,5,x,x,x,x
O=C(Nc1ccc(C(=O)O)cc1)/C(=C\C=C\c1ccccc1)NC(=O)c1ccccc1Cl,58*,32,1,-9,-13,3,23*,30,6,6
Nc1ccccc1C(=O)NN=Cc1cccc([N+](=O)[O-])c1,7,x,x,x,x,1,x,x,x,x
CCc1ccccc1S(=O)(=O)Cc1ccc(C(=O)N2CCN(c3ccccn3)CC2)o1,51*,15,-45,-9,-16,9,25*,32,5,6
COc1ccc(Cl)cc1Cn1c(C)c(C(=O)NCc2ccc3c(c2)OCCO3)sc1=O,56*,x,x,x,x,7,23*,39,7,7
CCN1CCN(C(=O)c2cc(-c3ccc(Cl)s3)nc3ccccc23)CC1,5,x,x,-8,x,20,x,x,x,x
CCCCc1c(CCC)c(=N)c2ccccc2n1C,-15,18,-29,19,-4,5,x,x,x,x
S=C(NCCC(c1ccccc1)c1ccccc1)Nc1ccc(Cl)cc1,33,17,16,16,-15,10,x,x,x,x
O=C(NCCc1cccs1)C1CC(c2ccccc2F)=NO1 (centres undefined),74*,15,-17,x,-5,37,0,81*,2,68*
CCOC(=O)Cc1cnc(NC(=O)Cn2nnc(-c3ccc(OCC)cc3)n2)s1,5,2,-9,6,-14,34,x,x,x,x
CC(C)C[C@H]1COc2cc(Br)ccc2S(=O)(=O)N1Cc1ccc(Cl)cc1,-17,x,x,x,x,3,x,x,x,x
Cc1cccc(OCC(=O)Nc2nc3ccc([N+](=O)[O-])cc3s2)c1C,13,14,2,-5,5,3,x,x,x,x
CCN(C(=O)c1c([N+](=O)[O-])cnn1C)c1ccccc1,-2,x,x,x,x,1,x,x,x,x
SMILES,TAAR1 antag,OX1R antag-1,OX1R antag-2,GPR7 antagonist,CHO parental Ca,TAAR1 agonist,nonsel antag count,TAAR1 ant conf,Ga16 ag counter,TAAR1 ag counter
COc1ccccc1C(=O)N1CCN(C(=O)[C@H]2O[C@@H](n3cnc(C(N)=O)n3)[C@H](O)[C@@H]2O)CC1,-7,x,x,x,x,1,x,x,x,x
CCOc1ccc2ncc(S(=O)(=O)c3ccc(C)cc3)c(N3CCC4(CC3)OCCO4)c2c1,63*,28,-13,-15,-12,8,20,46,4,0
Fc1ccc(C(CCCn2nnc(-c3cccnc3)n2)c2ccc(F)cc2)cc1,90*,41,48*,3,35*,17,39*,58*,9,4
Oc1ccccc1C1=NN(c2ccccc2)C(c2ccc(F)cc2)C1 (centres undefined),-12,x,x,-12,x,2,x,x,x,x
Cc1nc2ccccc2c(=O)n1/N=C/c1cn[nH]c1-c1ccccc1,58*,2,-33,-4,-25,15,27*,36,7,8
Cc1cc(Oc2cccc3c2S(=O)(=O)N([C@H](C)c2ccccc2)C[C@@H](COCc2ccccc2)O3)cc(C)c1C,2,x,x,x,x,3,x,x,x,x
COc1ccc(C2CC(=O)C(c3cccc(C)c3)=CN2Cc2ccccc2)cc1 (centres undefined),66*,x,x,x,x,3,22*,40,2,1
CC(=O)N(C)c1ccc(NC(=O)Nc2ccc(C)cc2)cc1,57*,14,-8,-6,-5,26,19,44,10,20
